The record followed here is ChEMBL document CHEMBL4033795, “Design, Synthesis, and Structure-Activity Relationship Study of 2-Oxo-3,4-dihydropyrimido[4,5- d]pyrimidines as New Colony Stimulating Factor 1 Receptor (CSF1R) Kinase Inhibitors” (J Med Chem, 2018).

For orientation: half-life means the time needed for the level to fall by half in the phase considered. Read a low half-life as rapid decline. What is called IC50 is the point on the concentration scale where inhibition reaches its midpoint. As usually defined, the inhibition is the relative decrease from the control value, in per cent.

Series [1] can be described thus: Half life in Sprague-Dawley rat at 25 mg/kg administered via oral gavage measured up to 72 hrs by LC/MS analysis. In kind it is ADME, organism-based. The following applies: in vivo. In short, it runs like this:
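Male Sprague-Dawley rats, 4–6 weeks old, acclimatised 1 week, were dosed iv at 5 mg/kg or by oral gavage at 25 mg/kg. Vehicle was 2% DMSO, 4% EtOH, 4% castor oil, 90% H2O. Blood was drawn by orbital sinus puncture from 2 min to 72 h into heparinized tubes. Plasma was assayed by LC/MS with propranolol as internal standard. Three animals per group.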

Series [2] deals with Fibroblast growth factor receptor 1 (Homo sapiens, UniProt P11362). The experiment in a line: Inhibition of cytoplasmic recombinant human His-tagged FGFR1 (308 to 731 residues) expressed in baculovirus using tyr4 peptide as substrate after 1 hr by FRET-based Z'-Lyte assay.
For series [3], the target named is Tyrosine-protein kinase ABL1 (Homo sapiens) (UniProt P00519). Description: Inhibition of human ABL1 (S229 to K512 residues) expressed in mammalian expression system at 100 nM by KINOMEscan assay relative to control.
The target in series [4] is Tyrosine-protein kinase Lyn (Homo sapiens) (UniProt P07948). Description: Inhibition of recombinant human LYN-A expressed in bacterial expression system at 100 nM by KINOMEscan assay relative to control.
The target in series [5] is Ephrin type-A receptor 8 (Homo sapiens) (UniProt P29322). Description: Inhibition of recombinant human EPHA8 (Q608 to C920 residues) expressed in bacterial expression system at 100 nM by KINOMEscan assay relative to control.
The target of series [6] is T1, Macrophage colony-stimulating factor 1 receptor (Mus musculus) (UniProt P09581).
T1 sequence (whole entry): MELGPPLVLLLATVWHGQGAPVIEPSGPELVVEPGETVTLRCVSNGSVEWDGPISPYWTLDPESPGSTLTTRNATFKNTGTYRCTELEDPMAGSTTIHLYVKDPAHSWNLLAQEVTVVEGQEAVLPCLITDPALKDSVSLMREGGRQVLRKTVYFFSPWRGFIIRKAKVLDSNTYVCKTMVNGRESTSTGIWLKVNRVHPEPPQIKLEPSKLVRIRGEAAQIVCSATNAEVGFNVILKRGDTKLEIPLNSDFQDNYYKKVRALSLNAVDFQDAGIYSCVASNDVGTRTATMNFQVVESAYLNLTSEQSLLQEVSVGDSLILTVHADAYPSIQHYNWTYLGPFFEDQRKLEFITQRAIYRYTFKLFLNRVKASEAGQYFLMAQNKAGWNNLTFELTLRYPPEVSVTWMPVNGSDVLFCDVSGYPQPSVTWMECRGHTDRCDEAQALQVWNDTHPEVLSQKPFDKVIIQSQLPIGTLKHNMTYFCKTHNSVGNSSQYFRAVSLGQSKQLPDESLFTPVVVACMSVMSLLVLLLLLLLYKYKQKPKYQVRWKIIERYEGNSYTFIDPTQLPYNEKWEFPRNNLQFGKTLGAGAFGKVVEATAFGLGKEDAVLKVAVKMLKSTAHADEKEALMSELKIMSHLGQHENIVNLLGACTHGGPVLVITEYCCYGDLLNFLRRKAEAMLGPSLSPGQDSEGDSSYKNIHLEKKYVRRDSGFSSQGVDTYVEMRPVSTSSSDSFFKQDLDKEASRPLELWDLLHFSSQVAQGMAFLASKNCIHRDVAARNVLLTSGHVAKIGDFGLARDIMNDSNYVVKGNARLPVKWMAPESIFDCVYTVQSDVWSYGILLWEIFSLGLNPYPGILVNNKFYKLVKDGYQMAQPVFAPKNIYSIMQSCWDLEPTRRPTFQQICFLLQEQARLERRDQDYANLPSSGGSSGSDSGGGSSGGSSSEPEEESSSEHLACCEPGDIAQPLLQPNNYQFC
Description: Inhibition of CSF1R phosphorylation in mouse RAW264.7 cells at 80 nM preincubated for 6 hrs followed by CSF1 stimulation for 20 mins by Western blot analysis relative to control. In kind it is cell-based. In short, it runs like this:
(§1)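 RAW264.7 cells were seeded, incubated overnight and treated 6 h with graded compound concentrations, then stimulated 20 min with CSF-1 (50 ng/mL). Lysates were run on 8−12% SDS-PAGE and immunoblotted for p-CSF1R (Tyr723), CSF1R, p-AKT, AKT and GAPDH. Bands were quantified and normalized to GAPDH. Mean ± SEM of at least three experiments.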
In general terms: Immunoblotting shows a protein as a band on a membrane.

Series [7] concerns the target T1, Macrophage colony-stimulating factor 1 receptor (Mus musculus). The experiment in a line: Inhibition of CSF1R phosphorylation in mouse RAW264.7 cells assessed as reduction in AKT phosphorylation at 80 nM preincubated for 6 hrs followed by CSF1 stimulation for 20 mins by Western blot analysis relative to control. It counts as cell-based. In short, it runs like this: as §1

For series [8], the system named is RAW264.7. Description: Inhibition of protumorigenic potential of mouse RAW264.7 cells assessed as abrogation of human LNCAP cell growth enhancement of macrophages at 0.016 uM co-cultured for 48 hrs by CCK8 assay relative to control. It counts as functional. Conditions: RAW264.7, 48 h. The gist of the method:
(§2)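 LNCaP cells, (2−4) × 10^5, were seeded in the lower transwell chamber. After 2 h, (1−2) × 10^6 RAW264.7 cells were added in a 0.4 μm insert. Compound at 0.016–2.0 μM was added to the top chamber and cells were cocultured 48 h at 37 °C. LNCaP cells were then imaged and counted by CCK8. Run three times, each in triplicate.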
A general note: Formazan colour is commonly taken as a measure of viable cells.

The subject of series [9] is RAW264.7. Description: Inhibition of protumorigenic potential of mouse RAW264.7 cells assessed as abrogation of human LNCAP cell growth enhancement of macrophages at 0.4 uM co-cultured for 48 hrs by CCK8 assay relative to control. It counts as functional. Conditions: RAW264.7, 48 h. In short, it runs like this:
as §2

Series [10] is filed under the species Homo sapiens. The experiment in a line: Selectivity ratio of IC50 for recombinant human His-tagged FLT3 (564 to 958 residues) expressed in baculovirus to IC50 for recombinant human His-tagged CSF1R cytoplasmic domain (538 to 910 residues) expressed in baculovirus.
The species named for series [11] is Homo sapiens. Description: Selectivity ratio of IC50 for recombinant cytoplasmic human GST-tagged PDGFRalpha expressed in baculovirus to IC50 for recombinant human His-tagged CSF1R cytoplasmic domain (538 to 910 residues) expressed in baculovirus.
In series [12] the test system is RAW264.7. The experiment in a line: Antimigratory activity against mouse RAW264.7 cells assessed as inhibition of human LNCaP-MDV-CM mediated macrophage migration after 24 hrs by crystal violet staining based transwell assay. In kind it is functional, cell-based. The gist of the method: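 RAW264.7 cells, (2−4) × 10^5, were placed serum-free in the upper insert of a transwell. The lower chamber held conditioned medium from LNCaP cells grown 48 h in 10% FBS RPMI 1640 with 10 μM MDV3100 or DMSO. Compound at 0.625–5.0 μM was added to the top chamber for 24 h at 37 °C. Migrated cells were fixed in methanol, stained with 0.25% crystal violet and counted in six random fields at 200×. Three independent experiments.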

Series [13] concerns RAW264.7. The experiment in a line: Inhibition of protumorigenic potential of mouse RAW264.7 cells assessed as abrogation of human LNCAP cell growth enhancement of macrophages co-cultured for 48 hrs by CCK8 assay. It counts as functional, cell-based. In short, it runs like this:
as §2

Each structure is given as a SMILES string.

Sequence of Fibroblast growth factor receptor 1 (P11362 whole entry, the tested form may be a part): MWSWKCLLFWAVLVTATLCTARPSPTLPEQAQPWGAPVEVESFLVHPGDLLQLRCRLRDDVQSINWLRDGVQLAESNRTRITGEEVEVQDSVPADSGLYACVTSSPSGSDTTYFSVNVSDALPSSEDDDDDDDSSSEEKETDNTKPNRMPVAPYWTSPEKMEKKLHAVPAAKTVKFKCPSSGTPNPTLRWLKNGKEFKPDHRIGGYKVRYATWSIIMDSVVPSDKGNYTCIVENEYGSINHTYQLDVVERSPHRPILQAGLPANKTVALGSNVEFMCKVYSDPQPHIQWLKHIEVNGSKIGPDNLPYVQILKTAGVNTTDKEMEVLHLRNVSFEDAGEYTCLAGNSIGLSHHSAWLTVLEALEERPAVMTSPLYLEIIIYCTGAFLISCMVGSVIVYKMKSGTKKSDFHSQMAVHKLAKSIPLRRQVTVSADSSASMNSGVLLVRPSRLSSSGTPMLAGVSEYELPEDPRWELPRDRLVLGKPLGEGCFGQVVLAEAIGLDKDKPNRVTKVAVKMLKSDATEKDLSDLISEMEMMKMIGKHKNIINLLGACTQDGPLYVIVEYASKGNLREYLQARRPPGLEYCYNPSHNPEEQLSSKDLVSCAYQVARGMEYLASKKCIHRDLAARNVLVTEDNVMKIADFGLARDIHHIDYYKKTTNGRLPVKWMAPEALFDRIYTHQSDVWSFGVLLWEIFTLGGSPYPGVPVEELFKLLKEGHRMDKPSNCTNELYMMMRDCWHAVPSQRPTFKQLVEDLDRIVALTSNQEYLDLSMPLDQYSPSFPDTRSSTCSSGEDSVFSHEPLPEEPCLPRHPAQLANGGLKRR
Sequence of Tyrosine-protein kinase ABL1 (Homo sapiens) (P00519 whole entry, the tested form may be a part): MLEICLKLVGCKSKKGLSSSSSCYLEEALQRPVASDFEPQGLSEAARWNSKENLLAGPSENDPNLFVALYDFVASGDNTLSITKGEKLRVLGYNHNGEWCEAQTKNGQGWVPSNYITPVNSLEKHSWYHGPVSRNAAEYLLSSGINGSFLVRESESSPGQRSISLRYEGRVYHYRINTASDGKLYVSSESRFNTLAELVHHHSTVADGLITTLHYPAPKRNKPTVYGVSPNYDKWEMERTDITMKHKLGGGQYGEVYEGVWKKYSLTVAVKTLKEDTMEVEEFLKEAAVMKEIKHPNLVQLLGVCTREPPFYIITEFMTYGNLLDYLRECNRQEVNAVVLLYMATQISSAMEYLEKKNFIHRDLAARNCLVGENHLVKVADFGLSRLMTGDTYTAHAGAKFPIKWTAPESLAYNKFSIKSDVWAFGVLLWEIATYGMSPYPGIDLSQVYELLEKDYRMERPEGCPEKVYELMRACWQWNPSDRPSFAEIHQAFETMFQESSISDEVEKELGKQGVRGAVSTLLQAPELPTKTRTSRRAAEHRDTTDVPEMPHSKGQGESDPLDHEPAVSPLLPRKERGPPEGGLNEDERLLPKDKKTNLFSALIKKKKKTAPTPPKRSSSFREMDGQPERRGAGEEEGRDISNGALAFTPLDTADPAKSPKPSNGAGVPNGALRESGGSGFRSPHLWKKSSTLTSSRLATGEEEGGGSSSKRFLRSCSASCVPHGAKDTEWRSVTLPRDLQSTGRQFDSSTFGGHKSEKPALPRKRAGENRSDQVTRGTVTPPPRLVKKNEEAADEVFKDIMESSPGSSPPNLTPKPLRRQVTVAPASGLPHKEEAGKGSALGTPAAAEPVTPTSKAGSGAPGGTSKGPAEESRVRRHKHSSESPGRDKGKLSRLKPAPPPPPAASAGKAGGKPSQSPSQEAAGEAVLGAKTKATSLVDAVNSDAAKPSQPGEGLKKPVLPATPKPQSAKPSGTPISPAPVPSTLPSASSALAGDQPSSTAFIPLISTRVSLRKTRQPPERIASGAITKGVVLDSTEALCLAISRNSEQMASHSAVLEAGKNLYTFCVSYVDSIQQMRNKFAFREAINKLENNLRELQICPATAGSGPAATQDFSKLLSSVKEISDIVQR
Sequence of Tyrosine-protein kinase Lyn (Homo sapiens) (P07948 2-512 limits assumed): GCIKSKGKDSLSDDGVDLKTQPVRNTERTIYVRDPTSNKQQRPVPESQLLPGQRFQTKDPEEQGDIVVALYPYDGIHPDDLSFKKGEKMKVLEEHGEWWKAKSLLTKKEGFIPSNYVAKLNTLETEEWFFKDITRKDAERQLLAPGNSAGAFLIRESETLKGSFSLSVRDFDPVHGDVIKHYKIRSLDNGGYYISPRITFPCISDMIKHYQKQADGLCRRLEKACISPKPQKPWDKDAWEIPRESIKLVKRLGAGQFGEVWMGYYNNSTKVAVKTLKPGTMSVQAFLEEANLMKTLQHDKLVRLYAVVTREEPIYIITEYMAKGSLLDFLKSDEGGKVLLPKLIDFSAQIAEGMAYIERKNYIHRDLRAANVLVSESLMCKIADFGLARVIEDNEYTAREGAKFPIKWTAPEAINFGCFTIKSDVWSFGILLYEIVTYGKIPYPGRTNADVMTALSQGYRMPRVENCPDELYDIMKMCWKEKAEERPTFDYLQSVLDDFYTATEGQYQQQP
Sequence of Ephrin type-A receptor 8 (Homo sapiens) (P29322 whole entry, the tested form may be a part): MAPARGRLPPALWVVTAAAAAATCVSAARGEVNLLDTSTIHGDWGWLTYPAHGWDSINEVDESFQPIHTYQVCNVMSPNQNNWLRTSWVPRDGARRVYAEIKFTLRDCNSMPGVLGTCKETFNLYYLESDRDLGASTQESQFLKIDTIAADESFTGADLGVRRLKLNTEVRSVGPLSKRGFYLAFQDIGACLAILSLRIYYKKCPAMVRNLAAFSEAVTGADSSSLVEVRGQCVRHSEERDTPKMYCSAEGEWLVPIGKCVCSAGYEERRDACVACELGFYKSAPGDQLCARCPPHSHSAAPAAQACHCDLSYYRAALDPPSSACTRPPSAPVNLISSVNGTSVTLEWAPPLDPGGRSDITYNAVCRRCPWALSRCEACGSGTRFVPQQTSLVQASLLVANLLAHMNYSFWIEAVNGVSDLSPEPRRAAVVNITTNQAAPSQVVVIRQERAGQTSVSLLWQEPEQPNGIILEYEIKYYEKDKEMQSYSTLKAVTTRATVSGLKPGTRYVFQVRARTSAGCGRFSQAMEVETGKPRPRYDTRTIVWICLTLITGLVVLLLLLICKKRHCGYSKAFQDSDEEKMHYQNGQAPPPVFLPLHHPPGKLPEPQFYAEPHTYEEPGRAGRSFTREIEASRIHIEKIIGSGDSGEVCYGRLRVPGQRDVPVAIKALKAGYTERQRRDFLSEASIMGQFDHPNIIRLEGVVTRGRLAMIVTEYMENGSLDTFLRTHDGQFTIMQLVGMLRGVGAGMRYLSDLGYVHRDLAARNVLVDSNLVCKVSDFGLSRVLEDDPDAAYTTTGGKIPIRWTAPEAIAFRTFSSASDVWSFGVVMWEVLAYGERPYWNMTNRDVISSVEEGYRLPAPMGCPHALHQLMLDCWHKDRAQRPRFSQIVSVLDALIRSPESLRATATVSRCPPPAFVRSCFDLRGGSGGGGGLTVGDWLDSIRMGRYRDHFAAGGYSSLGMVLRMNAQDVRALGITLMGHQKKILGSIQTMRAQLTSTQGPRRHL

In turn, `CCC(=O)N1CC[C@H](N2C(=O)N(c3cc(OC)ccc3Cl)Cc3cnc(Nc4ccc(N5CCN(C6COC6)CC5)c(C)c4)nc32)C1` had a half-life in series [1] of 1.08 h. Besides, the IC50 in series [2] stood at 10 nM. Further, the inhibition in series [3] was more than 90%; in [4], more than 90%; in series [5], more than 90%; in series [6], 50%; in series [7] it was 50%; in [12], “Dose-dependent effect”. In addition, the inhibition result in series [13] is “Dose-dependent effect”. Further, the inhibition at 0.016 µM in [8] worked out at 63.4%. Moreover, the inhibition at 0.4 µM in series [9] was 85%. Besides, the Ratio IC50 in series [10] and in series [11] was 10 to 35 each time.
